The format of series [1] is cell-based.
In series [2] the test system is T98G cells. Put plainly: Cellular uptake and distribution by fluorescence imaging. Type of series: cell-based. The method, boiled down:
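T98G cells incubated with the test peptide at 100 or 200 μM and imaged by confocal fluorescence microscopy after 2 h. Counterstains used: Hoechst 33342 for nuclei, fibrillarin immunofluorescence for nucleoli, and ER Tracker. Localisation to lysosomes was also assessed.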

Series [3] can be described thus: CD spectra, secondary structure inferred by DichroWeb. Type of series: physicochemical. The settings on record: 200 μM.
The test system of series [4] is phospho-Ser139-H2AX (γH2AX). As to the kind of experiment: Immunofluorescence of γH2AX. Type of series: cell-based. The note with it: T98G cells, 200 μM, 2 h.
For series [5], the system named is RNA extracted from T98G cells. As to the kind of experiment: Interaction with total RNA extracted from T98G cells in PBS buffer.
The subject of another series is HeLa. As to the kind of experiment: Nucleolus targeting in HeLa cells. It is filed as cell-based.
A further series concerns MES-SA/Dx5. Put plainly: Nucleolus targeting in MES-SA/Dx5 cells. It is filed as cell-based.
In another series the test system is Saos-2. Put plainly: Nucleolus targeting in Saos-2 cells. Type of series: cell-based.
Series [6] has as its system T98G cells. The settings on record: 50 uM; cited from earlier work.

The structures appear in SMILES notation. Square brackets hold non-standard residues; d marks the D form. Peptide text beside a SMILES is read from it. * marks the point of attachment. Acetyl(thymin-1-yl) = Cc1cn(CC(=O)*)c(=O)[nH]c1=O; NBD = O=[N+]([O-])c1ccc(*)c2nonc12

`Cc1cn(CC(=O)N[C@H](Cc2ccccc2)C(=O)N[C@H](Cc2ccccc2)C(=O)N[C@H](CCCCN)C(=O)N[C@H](CCCCN)C(=O)N[C@H](Cc2ccccc2)C(=O)N[C@H](CCCCN)C(=O)N[C@H](CC(C)C)C(=O)N[C@H](CCCCN)C(=O)N[C@H](CC(C)C)C(=O)N[C@H](CCCCNc2ccc([N+](=O)[O-])c3nonc23)C(=O)O)c(=O)[nH]c1=O` [D-1] ({Acetyl(thymin-1-yl)}-[dF][dF][dK][dK][dF][dK][dL][dK][dL][dK](NBD)-OH; N-terminus and C-terminus assumed) displayed an IC50 in series [1] of 86.2 µM. For the same compound, the Cell entry result with T98G cells [2] (100 μM, fluorescence imaging) is on record as “hardly enters the cells”. In addition, in the series with T98G cells [2] (200 μM, 2 h, fluorescence imaging), the Cellular distribution entry is on record as “bright fluorescent puncta in cell nucleus”. Further, the Lysosomal localisation entry with T98G cells [2] (200 μM, fluorescence imaging) is given as “only slightly localized in the lysosome”. Also, the “Cellular uptake at 4 °C” value in the series on T98G cells [2] (4 °C, 1 h) is “hardly exhibit any fluorescence”. In series [3], this compound had an unordered structures content of 28%, a α-helix content of 36%, a β-sheet content of 13% and a β-turns content of 23%. Further, in [4], the “γH2AX foci formation (DNA damage)” value is “leads to γH2AX foci formation”. The “Interaction with RNA” value in series [5] is on record as “form precipitates that resist ribonuclease”. The Nucleolus targeting entry with HeLa is given as “able to target nucleoli”. In addition, in the series with MES-SA/Dx5, the Nucleolus targeting result is listed as “able to target nucleoli”. Moreover, the Nucleolus targeting result with Saos-2 is “able to target nucleoli”. Also, in the series on T98G cells [6], the “Effect on cells at low concentration” value is on record as “innocuous to the cells”.

Values taken from PMC6800822 (Bioconjugate chemistry, 2019).
